Read-outs that look alike come from different tables or passages of the source.
Experiments:
[1] = previously studied radioiodinated α7-nAChR radioligand; cited from earlier work
α7-nAChR [2] = biological target: α7-nAChR (Mus musculus, UniProt P49582); test: Blockade of [^125I]iodo-ASEM binding in CD-1 mouse brain by s.c. blockers; format: in vivo, CD-1 mice; conditions: for inhibition of [^125I]iodo-ASEM binding by blocker: SSR180711 2 mg/kg s.c., 180 min post-injection; for reduction of [^125I]iodo-ASEM accumulation in mouse brain by blocker: CB, Hipp, Ctx, Coll, 180 min, P > 0.05 vs vehicle
Chain of α7-nAChR (Mus musculus, UniProt P49582) (P49582 23-502): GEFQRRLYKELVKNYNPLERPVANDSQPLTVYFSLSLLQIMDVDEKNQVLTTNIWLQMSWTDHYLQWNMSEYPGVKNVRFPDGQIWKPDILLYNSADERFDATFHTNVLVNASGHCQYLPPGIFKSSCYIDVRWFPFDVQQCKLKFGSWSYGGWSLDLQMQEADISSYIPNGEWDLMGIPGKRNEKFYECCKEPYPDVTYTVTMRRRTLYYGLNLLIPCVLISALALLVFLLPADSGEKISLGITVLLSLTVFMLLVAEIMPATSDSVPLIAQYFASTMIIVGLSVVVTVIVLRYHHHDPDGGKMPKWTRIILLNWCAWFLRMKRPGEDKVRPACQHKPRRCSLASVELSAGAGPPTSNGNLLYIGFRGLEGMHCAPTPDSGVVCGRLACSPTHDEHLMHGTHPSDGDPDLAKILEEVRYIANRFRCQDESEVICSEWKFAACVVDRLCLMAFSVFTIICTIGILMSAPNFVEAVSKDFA

α7-nAChR [3] = biological target: α7-nAChR (Rattus norvegicus, UniProt Q05941); format: binding
Chain of α7-nAChR (Rattus norvegicus, UniProt Q05941) (Q05941 23-502): as the sequence (P49582 23-502) above, with T402A counted along it

α4β2-nAChR = α4β2-nAChR (Homo sapiens, UniProt P17787+P43681); format: binding; conditions: for α7-nAChR Binding selectivity α7/α4β2: ratio of Ki values
Chain of α4β2-nAChR (P17787 26-502): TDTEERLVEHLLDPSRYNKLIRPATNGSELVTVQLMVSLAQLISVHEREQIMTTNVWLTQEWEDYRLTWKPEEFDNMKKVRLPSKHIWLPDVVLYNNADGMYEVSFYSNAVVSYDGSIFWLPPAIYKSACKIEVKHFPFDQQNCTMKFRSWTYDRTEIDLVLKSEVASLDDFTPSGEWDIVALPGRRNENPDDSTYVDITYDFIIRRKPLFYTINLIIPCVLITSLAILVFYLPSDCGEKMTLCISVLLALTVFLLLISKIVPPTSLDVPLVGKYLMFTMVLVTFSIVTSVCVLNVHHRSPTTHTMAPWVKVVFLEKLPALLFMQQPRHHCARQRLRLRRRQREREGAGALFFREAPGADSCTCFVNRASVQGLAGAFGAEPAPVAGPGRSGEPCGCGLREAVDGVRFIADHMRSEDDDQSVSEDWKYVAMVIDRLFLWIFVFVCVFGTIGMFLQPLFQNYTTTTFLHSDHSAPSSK
Chain of α4β2-nAChR (P43681 29-627): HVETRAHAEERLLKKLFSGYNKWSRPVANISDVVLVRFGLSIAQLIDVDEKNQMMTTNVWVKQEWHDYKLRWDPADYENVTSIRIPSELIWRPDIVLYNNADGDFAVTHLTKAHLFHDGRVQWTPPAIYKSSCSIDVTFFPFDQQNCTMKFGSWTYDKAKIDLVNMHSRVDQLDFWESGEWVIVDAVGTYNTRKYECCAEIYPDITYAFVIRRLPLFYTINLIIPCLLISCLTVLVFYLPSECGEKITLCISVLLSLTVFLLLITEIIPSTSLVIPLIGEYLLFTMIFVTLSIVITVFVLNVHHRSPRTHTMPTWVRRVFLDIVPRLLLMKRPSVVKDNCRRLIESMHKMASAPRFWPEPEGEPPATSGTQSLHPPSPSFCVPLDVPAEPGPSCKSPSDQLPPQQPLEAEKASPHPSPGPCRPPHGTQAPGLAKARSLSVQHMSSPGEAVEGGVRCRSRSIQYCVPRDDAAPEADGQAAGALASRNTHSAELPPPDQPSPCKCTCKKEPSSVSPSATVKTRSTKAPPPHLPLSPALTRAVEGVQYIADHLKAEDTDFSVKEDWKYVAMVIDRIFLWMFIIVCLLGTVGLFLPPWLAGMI

[4] = Regional brain distribution; format: in vivo, CD-1 mice; conditions: for Regional brain distribution: i.v., mean ± SD (n=3)
Outline: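 Male CD-1 mice (25–30 g) got the radioiodinated test compound by lateral tail vein: 3 μCi, specific radioactivity 1600 mCi/μmol, in 0.2 mL saline. Mice were killed by cervical dislocation at various times (three per time point). Brains were dissected on ice, and regions were weighed and γ-counted alongside injectate standards. Uptake was expressed as %ID/g tissue.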

α3β4-nAChR = α3β4-nAChR (Homo sapiens, UniProt P30926+P32297); format: binding
Chain of α3β4-nAChR (P32297 32-505): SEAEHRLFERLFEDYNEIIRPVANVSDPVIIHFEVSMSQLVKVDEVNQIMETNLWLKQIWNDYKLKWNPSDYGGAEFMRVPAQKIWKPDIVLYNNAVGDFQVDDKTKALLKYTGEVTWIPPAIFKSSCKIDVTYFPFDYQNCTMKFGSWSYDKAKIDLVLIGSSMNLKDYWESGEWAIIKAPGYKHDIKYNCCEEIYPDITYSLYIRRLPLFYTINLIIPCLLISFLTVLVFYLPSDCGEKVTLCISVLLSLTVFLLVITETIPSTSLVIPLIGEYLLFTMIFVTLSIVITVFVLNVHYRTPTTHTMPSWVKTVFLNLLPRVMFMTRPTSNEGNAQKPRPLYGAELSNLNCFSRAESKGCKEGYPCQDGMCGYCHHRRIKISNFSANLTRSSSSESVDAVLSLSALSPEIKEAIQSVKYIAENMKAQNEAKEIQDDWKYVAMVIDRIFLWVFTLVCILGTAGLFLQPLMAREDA
Chain of α3β4-nAChR (P30926 22-498): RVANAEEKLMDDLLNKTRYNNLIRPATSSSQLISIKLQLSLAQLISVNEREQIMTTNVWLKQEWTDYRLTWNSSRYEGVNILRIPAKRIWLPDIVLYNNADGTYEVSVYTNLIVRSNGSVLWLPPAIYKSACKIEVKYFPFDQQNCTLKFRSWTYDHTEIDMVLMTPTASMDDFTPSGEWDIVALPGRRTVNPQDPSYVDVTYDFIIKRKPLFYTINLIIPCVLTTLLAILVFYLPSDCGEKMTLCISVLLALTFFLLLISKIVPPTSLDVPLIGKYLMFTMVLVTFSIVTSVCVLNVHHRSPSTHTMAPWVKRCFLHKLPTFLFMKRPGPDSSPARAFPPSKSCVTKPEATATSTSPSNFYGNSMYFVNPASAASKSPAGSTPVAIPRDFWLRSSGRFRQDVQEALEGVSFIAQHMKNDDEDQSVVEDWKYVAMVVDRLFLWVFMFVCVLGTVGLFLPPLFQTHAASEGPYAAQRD

Which “colliculus to cerebellum ratio” value [1] does the source give for `[125I]c1occc1-c1cnc2c(c1)C[C@@]1(CN3CCC1CC3)O2` [(1S,2R,4S)-5′-(2-[^125I]iodofuran-3-yl)-3′H-4-azaspiro[bicyclo[2.2.2]octane-2,2′-furo[2,3-b]pyridine]] here?
The value was ~ 2.5.

Which “inhibition of [^125I]iodo-ASEM binding by blocker” value (α7-nAChR [2]; cerebellum, P = 0.27) does the source give for `O=C(Oc1ccc(Br)cc1)N1CCN2CCC1CC2` [SSR180711] here?
The value was “the blockade was negligible”.

And the “inhibition of [^125I]iodo-ASEM binding by blocker” value (α7-nAChR [2]; superior and inferior colliculi and hippocampus, P < 0.01)?
Its value is “significantly inhibited”.

Which Ki (α7-nAChR [3]) does the source give for `O=S1(=O)c2cc(N3CCN4CCC3CC4)ccc2-c2cccc([125I])c21` [[^125I]iodo-ASEM, 3-(1,4-Diazabicyclo[3.2.2]nonan-4-yl)-6-[^125I]iododibenzo[b,d]thiophene 5,5-dioxide] here?
The Ki was 0.5 nM.

What about the “α7-nAChR Binding selectivity α7/α4β2” value (α4β2-nAChR) of the same molecule?
Its value is 3,414.

And the Regional brain distribution ([4]; Cerebellum, 5 min)?
The Regional brain distribution was 4.25±0.42 %ID/g tissue.

And the Regional brain distribution ([4]; Cerebellum, 20 min)?
Its Regional brain distribution is 5.20±2.08 %ID/g tissue.

And the Regional brain distribution ([4]; Cerebellum, 60 min)?
Its Regional brain distribution is 2.56±0.35 %ID/g tissue.

What about the Regional brain distribution ([4]; Cerebellum, 120 min) of the same molecule?
The Regional brain distribution was 1.41±0.08 %ID/g tissue.

And the Regional brain distribution ([4]; Cerebellum, 180 min)?
The Regional brain distribution was 0.76±0.15 %ID/g tissue.

And the Regional brain distribution ([4]; Cerebellum, 240 min)?
Its Regional brain distribution is 0.38±0.05 %ID/g tissue.

What about the Regional brain distribution ([4]; Cerebellum, 360 min) of the same molecule?
The Regional brain distribution was 0.21±0.04 %ID/g tissue.

And the Regional brain distribution ([4]; Cortex, 5 min)?
Its Regional brain distribution is 4.78±0.47 %ID/g tissue.

And the Regional brain distribution ([4]; Cortex, 20 min)?
The Regional brain distribution was 6.25±0.28 %ID/g tissue.

What about the Regional brain distribution ([4]; Cortex, 60 min) of the same molecule?
Its Regional brain distribution is 6.50±0.57 %ID/g tissue.

And the Regional brain distribution ([4]; Cortex, 120 min)?
The Regional brain distribution was 4.29±0.42 %ID/g tissue.

And the Regional brain distribution ([4]; Cortex, 180 min)?
The Regional brain distribution was 2.74±0.55 %ID/g tissue.

And the Regional brain distribution ([4]; Cortex, 240 min)?
Its Regional brain distribution is 1.40±0.06 %ID/g tissue.

What about the Regional brain distribution ([4]; Cortex, 360 min) of the same molecule?
The Regional brain distribution was 0.72±0.12 %ID/g tissue.

And the Regional brain distribution ([4]; Hippocampus, 5 min)?
Its Regional brain distribution is 3.63±0.40 %ID/g tissue.

What about the Regional brain distribution ([4]; Hippocampus, 20 min) of the same molecule?
The Regional brain distribution was 5.09±0.86 %ID/g tissue.

And the Regional brain distribution ([4]; Hippocampus, 60 min)?
Its Regional brain distribution is 4.40±0.12 %ID/g tissue.

And the Regional brain distribution ([4]; Hippocampus, 120 min)?
The Regional brain distribution was 3.40±2.03 %ID/g tissue.

And the Regional brain distribution ([4]; Hippocampus, 180 min)?
The Regional brain distribution was 2.66±0.58 %ID/g tissue.

And the Regional brain distribution ([4]; Hippocampus, 240 min)?
Its Regional brain distribution is 1.70±0.28 %ID/g tissue.

What about the Regional brain distribution ([4]; Hippocampus, 360 min) of the same molecule?
The Regional brain distribution was 0.97±0.12 %ID/g tissue.

What about the Regional brain distribution ([4]; Rest of brain, 5 min) of the same molecule?
Its Regional brain distribution is 3.89±0.42 %ID/g tissue.

And the Regional brain distribution ([4]; Rest of brain, 20 min)?
The Regional brain distribution was 4.90±0.24 %ID/g tissue.

What about the Regional brain distribution ([4]; Rest of brain, 60 min) of the same molecule?
The Regional brain distribution was 4.60±0.18 %ID/g tissue.

And the Regional brain distribution ([4]; Rest of brain, 120 min)?
The Regional brain distribution was 3.24±0.26 %ID/g tissue.

And the Regional brain distribution ([4]; Rest of brain, 180 min)?
The Regional brain distribution was 2.09±0.40 %ID/g tissue.

What about the Regional brain distribution ([4]; Rest of brain, 360 min) of the same molecule?
Its Regional brain distribution is 0.57±0.05 %ID/g tissue.

And the Regional brain distribution ([4]; Superior & inferior Colliculi, 5 min)?
The Regional brain distribution was 4.09±0.71 %ID/g tissue.

What about the Regional brain distribution ([4]; Superior & inferior Colliculi, 20 min) of the same molecule?
Its Regional brain distribution is 5.50±0.51 %ID/g tissue.

What about the Regional brain distribution ([4]; Superior & inferior Colliculi, 60 min) of the same molecule?
The Regional brain distribution was 5.14±0.20 %ID/g tissue.

What about the Regional brain distribution ([4]; Superior & inferior Colliculi, 120 min) of the same molecule?
Its Regional brain distribution is 4.37±0.57 %ID/g tissue.

And the Regional brain distribution ([4]; Superior & inferior Colliculi, 180 min)?
The Regional brain distribution was 3.16±0.75 %ID/g tissue.

And the Regional brain distribution ([4]; Superior & inferior Colliculi, 240 min)?
The Regional brain distribution was 1.50±0.28 %ID/g tissue.

What about the Regional brain distribution ([4]; Superior & inferior Colliculi, 360 min) of the same molecule?
Its Regional brain distribution is 0.87±0.08 %ID/g tissue.

What about the “colliculus to cerebellum ratio, maximum” value ([4]; at 180 min post-injection, CD-1 mice) of the same molecule?
Its value is 4.2.

Which “reduction of [^125I]iodo-ASEM accumulation in mouse brain by blocker” value (α7-nAChR [2]; cytisine 0.5 mg/kg s.c.) does the source give for `O=c1cccc2n1C[C@@H]1CNC[C@H]2C1` [cytisine] here?
Its value is “neither cytisine nor ondansetron reduced”.

For `O=S1(=O)c2cc(N3CCN4CCC3CC4)ccc2-c2cccc(I)c21` [iodo-ASEM], which Ki (α7-nAChR [3]; α7 (rat), HEK-293 membranes, [^3H]epibatidine, mean ± SEM (n=3)) is on record?
Its Ki is 0.5 ± 0.2 nM.

What about the “α7-nAChR Binding selectivity α7/α3β4” value (α3β4-nAChR; ratio of Ki values) of the same molecule?
The value was “α7/α3β4 = 90”.

What about the Ki (α3β4-nAChR; α3β4 (human), HEK-293 membranes, [^3H]epibatidine, mean ± SEM (n=3)) of the same molecule?
The Ki was 45 ± 8 nM.

And the “α7-nAChR Binding selectivity α7/α4β2” value (α4β2-nAChR)?
The value was “α7/α4β2 = 3,414”.

What about the Ki (α4β2-nAChR; α4β2 (human), HEK-293 membranes, [^3H]epibatidine, mean ± SEM (n=3)) of the same molecule?
Its Ki is 1710 ± 373 nM.

For `Cc1nccn1CC1CCc2c(c3ccccc3n2C)C1=O` (centres unmarked) [ondansetron], which “reduction of [^125I]iodo-ASEM accumulation in mouse brain by blocker” value (α7-nAChR [2]; ondansetron 2 mg/kg s.c.) is on record?
The value was “neither cytisine nor ondansetron reduced”.
